The results in this text go back to ChEMBL document CHEMBL1687774, “Furanyl-rhodanines are unattractive drug candidates for development as inhibitors of bacterial RNA polymerase” (Antimicrob Agents Chemother, 2010).

Each structure is given as a SMILES string. In brackets after ≈: the same amount, converted by molar mass.

Assay [1] is described as follows: Inhibition of Escherichia coli RNA polymerase using Kool NC-45 universal RNA polymerase template. The procedure, abridged:
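In vitro E. coli RNA polymerase assay using the Kool NC-45 universal RNA polymerase template; IC50 determined.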

For assay [2], the species on record is Sus scrofa. Description: Inhibition of pig Malate dehydrogenase at 100 uM. In outline:
(§1)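 Bovine chymotrypsin and porcine malate dehydrogenase specificity screens with compound at 100 μM; percent inhibition of enzyme activity.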

Assay [3] is filed under the species Bos taurus. Description: Inhibition of bovine Chymotrypsin at 100 uM. The procedure, abridged:
as §1

The subject of assay [4] is Staphylococcus aureus. Description: Antibacterial activity against Staphylococcus aureus SH1000 by microdilution method. In kind it is functional. In outline: (§2)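 MICs by broth microdilution in Mueller-Hinton broth following British Society for Antimicrobial Chemotherapy guidelines; where used, polymyxin B nonapeptide (4 μg/ml) was added together with the compound.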

Assay [5] relates to Escherichia coli. Description: Antibacterial activity against Escherichia coli 1411 by microdilution method. The class given is functional. The procedure, abridged: as §2
The test system of assay [6] is Escherichia coli. Description: Antibacterial activity against Escherichia coli 1411 by microdilution method in presence of 4 ug/ml PMBN. In kind it is functional. In outline: as §2
Background: Dilution methods test growth across graded concentrations, often in twofold steps.

In assay [7] the test system is Escherichia coli. Description: Antibacterial activity against AcrAB-deficient Escherichia coli SM1411 by microdilution method. The class given is functional. In outline: as §2
Assay [8] deals with Bacillus subtilis. Description: Antibacterial activity against Bacillus subtilis 1S34 by microdilution method. The class given is functional. The procedure, abridged: as §2
For assay [9], the system named is Staphylococcus aureus. Description: Induction of membrane integrity loss in Staphylococcus aureus SH1000 at 4 times MIC after 10 mins by BacLight assay. In kind it is functional. In outline: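 Membrane integrity measured by BacLight fluorescence after S. aureus SH1000 was exposed to 4× MIC of compound for 10 min; expressed relative to the drug-free control (100%).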

The test system of assay [10] is Staphylococcus aureus. Description: Induction of membrane potential loss in Staphylococcus aureus SH1000 at 4 times MIC after 10 mins by DIS3 fluorescence assay. In kind it is functional. The procedure, abridged: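 Membrane potential measured with the fluorescent dye DiSc3(5) after S. aureus SH1000 was exposed to 4× MIC of compound for 10 min; expressed relative to the drug-free control (100%).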

The subject of assay [11] is Bacillus subtilis. Description: Inhibition of DNA biosynthesis in Bacillus subtilis 1S34 assessed as induction in biosensor yorB promoter-luciferase reporter signal relative to untreated control. In kind it is functional. The procedure, abridged: (§3)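 B. subtilis biosensor strains carry stress-responsive promoter-reporter constructs (parent 1S34). Value is the maximum reporter signal induced, as a ratio to the signal in noninduced control cultures.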
For orientation: Reporter assays use an easily measured gene product as a stand-in for the process of interest.

Assay [12] concerns Bacillus subtilis. Description: Inhibition of RNA biosynthesis in Bacillus subtilis 1S34 assessed as induction in biosensor yvgS promoter-luciferase reporter signal relative to untreated control. The class given is functional. The procedure, abridged:
as §3

The test system of assay [13] is Bacillus subtilis. Description: Inhibition of Protein biosynthesis in Bacillus subtilis 1S34 assessed as induction in biosensor yheI promoter-luciferase reporter signal relative to untreated control. The class given is functional. In outline:
as §3

The test system of assay [14] is Bacillus subtilis. Description: Inhibition of Cell envelope biosynthesis in Bacillus subtilis 1S34 assessed as induction in biosensor ypuA promoter-luciferase reporter signal relative to untreated control. In kind it is functional. In outline: as §3
Assay [15] deals with Bacillus subtilis. Description: Inhibition of Fatty acid biosynthesis in Bacillus subtilis 1S34 assessed as induction in biosensor fabHB promoter-luciferase reporter signal relative to untreated control. In kind it is functional. The procedure, abridged:
as §3

For assay [16], the species on record is Sus scrofa. Description: Inhibition of pig Malate dehydrogenase at 0.0472 uM.
The species entered for assay [17] is Bos taurus. Description: Inhibition of bovine Chymotrypsin at 0.0472 uM.
For assay [18], the system named is Staphylococcus epidermidis. Description: Antibacterial activity against Staphylococcus epidermidis ATCC 11047 by microdilution method. In kind it is functional. The procedure, abridged: as §2

With `O=C(O)CCCN1C(=O)/C(=C/c2ccc(-c3cccc(Cl)c3)o2)SC1=S`, in [1], the IC50 worked out at 16.3 µM. Further, the inhibition came to 88.1% in [2] and 96.7% in assay [3]. Besides, the MIC in assay [4] is 4 µg/mL (≈ 9.81 µM); in assay [5], above 128 µg/mL; in assay [6], 16 µg/mL; in assay [7], above 128 µg/mL; in assay [8], 1 µg/mL (≈ 2.45 µM). Also, the Activity in assay [9] is 27.3%; in assay [10], 43.1%. In addition, the “fold change (FC)” value in [11] came out at 1.1; in [12], 1; in assay [13] it was 1.2; in [14], 1; in assay [15], 0.9.

In assay [1], `C/C=C/C/C=C(\C)C(O)CC/C(C)=C/C=C(\C)C(=O)c1c(O)cc([C@H](C)CC/C=C/NC(=O)OC)oc1=O` (some centres undefined) [CORALLOPYRONIN A] returned a concentration for half-maximal inhibition (IC50) of 0.726 µM. This counts as sub-micromolar.

In the case of `CO[C@H]1/C=C/O[C@@]2(C)Oc3c(C)c(O)c4c(O)c(cc(O)c4c3C2=O)NC(=O)/C(C)=C\C=C\[C@H](C)[C@H](O)[C@@H](C)[C@@H](O)[C@@H](C)[C@H](OC(C)=O)[C@@H]1C` [RIFAMYCIN], 0.0086 µM corresponded to half-maximal inhibition in assay [1] (IC50).

In turn, `O=C1NC(=S)S/C1=C\c1ccc([N+](=O)[O-])o1` came in with an IC50 in assay [1] of 32.2 µM. Besides, the inhibition amounted to 99.7% in assay [2] and 49.4% in assay [3]. Further, the MIC in [4] worked out at 4 µg/mL (≈ 15.6 µM); in assay [5] it was 16 µg/mL (≈ 62.4 µM); in [6], 2 µg/mL; in assay [7] it was 16 µg/mL (≈ 62.4 µM); in assay [8], 1 µg/mL (≈ 3.9 µM). For the same molecule, the figures for the Activity in [9] and in assay [10] were 82.8% and 104.8%, respectively. The “fold change (FC)” value in [11] was determined as 8; in assay [12], 1.3; in assay [13], 1.3; in [14], 1; in [15] it was 1.4.

With `CO[C@H]1/C=C/O[C@@]2(C)Oc3c(C)c(O)c4c(O)c(c(/C=N/N5CCN(C)CC5)c(O)c4c3C2=O)NC(=O)/C(C)=C\C=C\[C@H](C)[C@H](O)[C@@H](C)[C@@H](O)[C@@H](C)[C@H](OC(C)=O)[C@@H]1C` [RIFAMPIN], half-maximal inhibition in assay [1] (IC50) required 0.0115 µM. Further, the inhibition in assay [16] stood at 8.3%; in [17], 7.8%.

With `C=CCN1C(=O)/C(=C/c2ccc(-c3ccc(C(=O)O)cc3)o2)SC1=S`, in assay [1], 37.3 µM corresponded to half-maximal inhibition (IC50). For the same molecule, the inhibition in assay [2] worked out at 96.3%; in assay [3] it was 67.4%. Further, the MIC in assay [4], in [18], in [5], in [6], in [7] and in assay [8] was above 256 µg/mL each time.

In general, IC50 refers to the concentration that inhibits the measured activity by half. Low values mean greater potency in that assay, high ones weaker potency in that assay. One may read the inhibition as how much of the control response was suppressed. What is called MIC is the lowest concentration found to suppress growth.
